A selection: hits, their analogues and other compounds. The true share with any hit is near 2.4%.
MT stabilize HCS – microtubule stabilization, imaging screen. HeLa tubulin immunostaining HCS, 24 h; share of cells brighter than vehicle mean+2SD. % tubulin-high responders, % at 10 µM. 0.83% of 200,000 active. AID 2205;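 active = plate Z-score above 3 for both tubulin-high and condensed-nucleus cell shares, with cell loss under 80%, at 10 µM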;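 note: anti alpha tubulin signal scored within the nucleus-defined area of each cell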
HSV replic up – HSV replication enhancement. maximum fold increase. HSV replication augmentation in cells, fold increase. AID 1956. 0.005% of 220,000 active; in the data active = maximum fold increase above about 1.5; tested in PC3 cells
b-catenin transl – modulators of beta-catenin nuclear translocation; AID 1665; HeLa beta-catenin nuclear translocation, immunofluorescence imaging; 0.3% of 190,000 active; nuclear translocation activity, % at 5 µM;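 active = nuclear translocation activity above 50% at 5 µM, with a well cell count of 50 or more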;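 note: per-cell ratio of nuclear to cytoplasmic median beta-catenin stain intensity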
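test system = HeLa cells, endogenous beta-catenin | dosing = single 5 µM dose plus 0.02–20 µM confirmation series | times = compound treatment 24 h, 37°C, 5% CO2 | technique = beta-catenin immunofluorescence imaging with DAPI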
Insulin prom inh – TRM-6 insulin promoter activity inhibition; 0.9% of 130,000 active; TRM-6 cells, insulin promoter-eGFP reporter, imaging; reporter expression induced with tamoxifen; AID 1273; inhibition, % at 2 µM;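 active = inhibition above the mean plus 3 SD, with well images judged a real hit on visual review, cut at about 60% in these data, passing the limit was not always enough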
ROMK primary – human ROMK K+ channel modulation, primary screen | Tet-inducible ROMK, thallium flux fluorescence; actives lie on both sides | P48048 | B-score at 10 µM | 2% of 130,000 active;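 active = signal ratio slope over the read window, or its plate-corrected B-score, at least 3 SD from the plate mean, either direction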;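 note: B-score of the F/F0 ratio slope over 7 to 12 s after thallium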
Target sequence (P48048 whole entry, looked up): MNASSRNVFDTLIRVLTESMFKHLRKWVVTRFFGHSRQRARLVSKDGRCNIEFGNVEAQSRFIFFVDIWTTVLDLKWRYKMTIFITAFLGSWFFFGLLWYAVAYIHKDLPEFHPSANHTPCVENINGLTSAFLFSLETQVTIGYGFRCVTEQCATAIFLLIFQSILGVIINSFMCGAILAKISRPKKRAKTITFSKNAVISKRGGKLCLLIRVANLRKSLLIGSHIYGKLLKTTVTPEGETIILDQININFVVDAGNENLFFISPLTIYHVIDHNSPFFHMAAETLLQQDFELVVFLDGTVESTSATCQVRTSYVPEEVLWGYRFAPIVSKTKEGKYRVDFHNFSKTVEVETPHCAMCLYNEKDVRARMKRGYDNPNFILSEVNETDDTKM
Numbers stand for hits; n = inactive; u = inconclusive; x = no result shown.

SMILES | MT stabilize HCS | HSV replic up | b-catenin transl | Insulin prom inh | ROMK primary
Cc1ccccc1NC(=O)CSc1nnc(Cc2ccccc2)o1 | n | n | n | 75.0 | x
O=C(CSc1nc2ccccc2c(=O)n1CCCC(=O)N1CCCC1)NCc1ccco1 | n | n | x | n | x
Cc1ccc2[nH]c(C)cc(=S)c2c1 | 23 | n | n | x | n
Cc1c(Cl)cccc1NC(=O)C(=O)NNC(=O)c1ccccc1F | n | n | n | x | 10.4
COc1ccc2[nH]cc(S(=O)(=O)c3ccc(C)cc3)c2c1 | n | n | n | n | n
COc1ccccc1NC(=O)Cn1nc(-c2ccncc2)nc1SCC(=O)NC1CCCC1 | 11 | n | n | n | n
Cc1c(C#N)c(NC(=O)CCl)n(Cc2cccs2)c1C | 39.5 | n | n | x | n
Cc1nn2c(=O)cc(COC(=O)c3ccc(S(=O)(=O)N4CCCCC4)cc3)nc2s1 | 15.4 | x | x | n | x
CCn1ccnc1CN(C)Cc1cn[nH]c1-c1ccc(OC)c(F)c1 | n | n | n | x | n
Cc1c(-c2ccccc2)sc2nc[nH]c(=S)c12 | n | n | n | n | 4.9
COc1ccccc1N1CCN(S(=O)(=O)Cc2ccccc2Cl)CC1 | n | n | n | 88.9 | n
C=CCc1ccccc1OCC(O)CN1CCN(C(=O)OCC)CC1 (stereo unspecified) | n | n | n | x | x
CCOc1ccc(NC(=O)C(c2ccccn2)N(C(=O)CCl)c2ccc(F)cc2)cc1 (stereo unspecified) | n | n | n | n | n
O=C(Nc1cccnc1)C1CCC(CNS(=O)(=O)c2cccc3nsnc23)CC1 (stereo unspecified) | x | n | n | x | n
O=C(O)COCC(=O)NCc1csc2ccccc12 | x | n | n | x | x
NC(=O)[C@@H]1CCCCNc2c(I)cc([N+](=O)[O-])cc2C(=O)N[C@@H](CCC(=O)O)C(=O)N[C@@H](CO)C(=O)N1 | n | n | n | 60 | n
CCOC(=O)c1ccc(N2N=C(C)/C(=C/C=C/c3ccco3)C2=O)cc1 | n | n | n | n | n
COc1ccc(-c2nnc(SCc3ccccc3F)o2)cc1 | n | n | x | 86.7 | x
CCOc1ccccc1NC(=O)COC(=O)CSc1ccc(Cl)cc1 | n | n | x | n | x
N#Cc1ccc(/C=C/C(=O)c2ccc3c(c2)OCO3)cc1 | n | n | n | n | n
CCOc1ccccc1NC(=O)/C(C#N)=C/c1c(C)nn(-c2ccc(F)cc2)c1Cl | n | n | x | n | x
CCn1c(=S)[nH]c2scc(-c3cccs3)c2c1=O | n | n | n | n | 13
Clc1ccc(Cn2ncc3c(NCc4ccco4)ncnc32)c(Cl)c1 | 46 | n | x | x | n
C=CCn1c(=S)[nH]c2scc(-c3ccc(C)o3)c2c1=O | n | n | n | n | 7.5
COc1ccc(OC)c(C(C)NC(=O)c2ccco2)c1 (stereo unspecified) | 25.9 | n | n | x | n
SMILES | MT stabilize HCS | HSV replic up | b-catenin transl | Insulin prom inh | ROMK primary
CCNC(=O)COc1ncnc2scc(-c3ccc(F)cc3)c12 | n | n | n | n | n
O=C(NCC1CCCO1)c1c(O)c2cccc3c2n(c1=O)CCC3 (stereo unspecified) | n | n | n | 71 | n
CCCNC(=O)NC(=O)COC(=O)c1ccc(S(=O)(=O)N(C)c2ccccc2OC)cc1 | 15.2 | n | n | x | n
Cc1cc(C)cc(COn2ccnc2)c1 | n | n | n | 68 | n
COc1cc(S(=O)(=O)n2c(C)nc3ccccc32)ccc1F | 28 | n | x | n | n
C/C(=N\Nc1nc2c(s1)CCCC2)c1ccccc1 | n | n | n | n | n
CC1CC(C)CN(CC(C)(C)NS(=O)(=O)c2ccc(Cl)cc2)C1 (stereo unspecified) | n | n | x | n | x
COc1ccc(C2(C(=O)Nc3ccc(C)cc3)CCOCC2)cc1 | n | n | n | x | n
CCN(CC)C(=O)Nc1ccc(C(=O)OC)cc1 | n | n | n | 83.3 | n
Cc1cc(=O)c2cc(C(=O)c3ccccc3)ccc2[nH]1 | x | n | n | x | x
Cc1[nH]n(-c2ccccc2)c(=O)c1C(C[N+](=O)[O-])c1ccccc1Cl (stereo unspecified) | n | n | n | n | x
O=Nc1c(O)n(Cc2ccccc2)c2ccccc12 | x | n | n | x | x
CS(=O)(=O)N(CC(=O)N1CCCC1)c1ccc(OCc2ccccc2)cc1 | n | n | x | 75.0 | n
CC(/C=N/NC(=O)Cc1cccn1C)=C\c1ccccc1 | n | n | n | 75.0 | n
CC1CCCN(c2nc3ccccc3nc2C(C#N)C(=O)OC2CCCCC2)C1 (stereo unspecified) | n | n | n | n | x
Cc1nc2ncccn2c1-c1csc(Nc2ccccc2)n1 | 19.0 | n | n | n | n
CCCCOc1ccccc1C1C(C(=O)OC)=C(C)N(C)C(C)=C1C(=O)OC | n | n | n | n | x
COc1ccc(N/N=C(\C=N\O)C(=O)c2ccc(OC)cc2)cc1 | 38 | n | x | n | n
O=C(CCN1CCCCCC1)c1ccccc1 | n | n | n | n | x
CCN(CC)c1ncc(C#N)c(N)n1 | x | n | n | x | x
CCOc1ccc(NC(=O)c2nn(-c3ccc(OC)cc3OC)c(=O)c3ccccc23)cc1 | n | x | n | u | x
CCCc1cc(=O)c2c(O)ccc(OC)c2o1 | x | n | n | x | x
Cc1cccc(CN2C(=O)CCSc3ccc(Cl)cc32)c1 | n | n | n | n | x
CCOc1ccccc1NC(=O)NC1(C(=O)N2CCOCC2)CCCCC1 | n | n | n | x | x
COc1ccccc1Nc1nc(-c2c(C)nc3ncccn23)cs1 | 15.1 | n | n | n | n
SMILES | MT stabilize HCS | HSV replic up | b-catenin transl | Insulin prom inh | ROMK primary
Cc1ccccc1Cn1ccc(NC(=O)c2nn(C)cc2[N+](=O)[O-])n1 | n | n | n | 85 | n
CC(=O)N1N=C(c2cccs2)CC1c1cc2cc(C)ccc2nc1Cl (stereo unspecified) | x | n | n | x | x
CCOc1ccc(S(=O)(=O)n2c(C)nc3ccccc32)cc1 | n | n | n | x | x
COc1ccc(S(=O)(=O)N2CCN(c3nc4ccccc4nc3-n3nc(C)cc3C)CC2)cc1 | n | n | n | n | x
CC(C)OP(=O)(OC(C)C)C(Nc1ccccc1)c1cccnc1 (stereo unspecified) | x | n | n | x | n
O=C(COC(=O)c1ccc(NS(=O)(=O)c2ccc3c(c2)OCCO3)cc1)NC1CC1 | n | n | n | 91.7 | n
CCn1c(/C=C/c2c[nH]c3ccccc23)nc2ccccc2c1=O | n | n | n | x | x
COc1cccc(-n2nnnc2SCC(=O)NC2CCCC2)c1 | n | n | n | 75 | n
COc1cc(/C=C(\C#N)C(=O)NC2CCCCC2C)ccc1OS(=O)(=O)c1ccc(C)cc1 (stereo unspecified) | n | n | n | x | x
Clc1ccc(-n2ncc3c(NCc4ccco4)ncnc32)cc1 | n | n | n | x | 3.9
CCc1nnc(NC(=O)CSc2nnc(-c3ccccc3O)n2-c2ccc(C)cc2C)s1 | 38 | n | n | n | x
COc1cc(S(=O)(=O)N2CCN=C2c2ccccc2)ccc1F | 44 | n | x | n | x
Cc1cc(C)n(-c2nc(Nc3ccccc3C)nc(-n3nc(C)cc3C)n2)n1 | n | n | n | n | x
Cc1nn(-c2cc(N(S(C)(=O)=O)S(C)(=O)=O)c(Cl)cc2Cl)c(=O)n1C | n | n | x | n | n
O=C(NCCCN1CCOCC1)c1c(O)c2cc(Br)cc(Br)c2[nH]c1=O | n | x | n | n | -3.3
CC(=O)NC(=S)Nc1ccc(NC(=O)c2cccnc2Cl)cc1 | x | n | n | x | x

Compound activity (PubChem BioAssay)
